# Data as given in ChEMBL document CHEMBL1152279 (J Med Chem, 2008).
# Experiments:
# [1] = biological target: Histamine H2 receptor (Cavia porcellus) (UniProt P47747); assay: Agonist activity at histamine H2 receptor in guinea pig spontaneously beating right atrium assessed as positive chronotropic activity relative to histamine; assay type: functional, tissue-based; conditions: Cardiac atrium
# [2] = biological target: Histamine H1 receptor (Homo sapiens) (UniProt P35367); assay: Antagonist activity at histamine H1 receptor in human U373 MG cells assessed as inhibition of histamine-induced intracellular calcium level preincubated for 15 mins prior to histamine challenge; assay type: functional, cell-based; conditions: U-373MG ATCC
# How it was run: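 U373-MG human cells expressing H1R, calcium assay. […] KB was derived from IC50 by the Cheng-Prusoff equation. Values are the mean of two experiments.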
# [3] = biological target: Histamine H2 receptor (Cavia porcellus) (UniProt P47747); assay: Activity at guinea pig recombinant histamine H2 receptor-Gsalpha fusion protein expressed in Sf9 cells by steady-state GTPase activity assay relative to histamine
# How it was run: (§1)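 Membranes from Sf9 insect cells expressing the receptor construct named in each line: hH1R with RGS4, hH2R-GsR or gpH2R-GsR fusion, hH3R with GRi, Gβ1γ2 and RGS4, or hH4R-RGS19 fusion with GRi2 and Gβ1γ2. […] Values are mean ± SEM.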
# Histamine H2 receptor [4] = biological target: T1, Histamine H2 receptor (Homo sapiens, UniProt P25021); assay: Activity at human recombinant histamine H2 receptor-Gsalpha fusion protein expressed in Sf9 cells by steady-state GTPase activity assay relative to histamine; how it was run: as §1
# Histamine H3 receptor [5] = biological target: T2, Histamine H3 receptor (Homo sapiens, UniProt Q9Y5N1); assay: Activity at human recombinant histamine H3 receptor expressed in Sf9 cells coexpressing Galphai2, G-beta-1-gamma-2 and RGS4 by steady-state GTPase activity assay relative to histamine; how it was run: as §1
# [6] = biological target: Histamine H1 receptor (Homo sapiens) (UniProt P35367); assay: Activity at human recombinant histamine H1 receptor expressed in Sf9 cells coexpressing RGS4 by steady-state GTPase activity assay relative to histamine; how it was run: as §1
# Histamine H1 receptor = Histamine H1 receptor (Cavia porcellus, UniProt P31389); assay: Antagonist activity at histamine H1 receptor in guinea pig ileum assessed as inhibition of histamine-induced […]; assay type: functional, tissue-based; conditions: for Kb: read-out: pA2 (converted)
# Histamine H2 receptor [7] = biological target: T3, Histamine H2 receptor (Cavia porcellus, UniProt P47747); assay: Agonist activity at histamine H2 receptor in guinea pig spontaneously beating right atrium assessed as positive chronotropic activity; assay type: functional, tissue-based, Cardiac atrium
# [8] = biological target: Histamine H1 receptor (Cavia porcellus) (UniProt P31389); assay: Antagonist activity at histamine H1 receptor in guinea pig ileum assessed as […]
# Histamine H3 receptor [9] = biological target: T2, Histamine H3 receptor; assay: Activity at human recombinant histamine H3 receptor expressed in Sf9 cells coexpressing Galphai, G-beta-1-gamma-2 and RGS4 by steady-state GTPase activity assay; how it was run: as §1
# [10] = Terminal half life in nude mouse plasma; assay type: ADME, organism-based; conditions: read-out: beta t1/2
# Histamine H4 receptor = Histamine H4 receptor (Homo sapiens, UniProt Q9H3N8); assay: Activity at human recombinant histamine H4 receptor-RGS19 fusion protein expressed in Sf9 cells coexpressing Galphai2 and G-beta-1-gamma-2 by steady-state GTPase activity assay
# Histamine H2 receptor [11] = biological target: T1, Histamine H2 receptor; assay: Activity at human recombinant histamine H2 receptor-Gsalpha fusion protein expressed in Sf9 cells by steady-state GTPase activity assay
# How it was run: (§2)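 Membranes from Sf9 insect cells expressing the receptor construct named in each line: hH1R with RGS4, hH2R-GsR or gpH2R-GsR fusion, hH3R with GRi, Gβ1γ2 and RGS4, or hH4R-RGS19 fusion with GRi2 and Gβ1γ2. Values are mean ± SEM.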
# Histamine H2 receptor [12] = biological target: T3, Histamine H2 receptor; assay: Activity at guinea pig recombinant histamine H2 receptor-Gsalpha fusion protein expressed in Sf9 cells by steady-state GTPase activity assay; how it was run: as §2
# [13] = Dissociation constant, pKa of the compound; assay type: physicochemical
# Histamine H4 receptor, sequence (Q9H3N8 whole entry, the tested form may be a part): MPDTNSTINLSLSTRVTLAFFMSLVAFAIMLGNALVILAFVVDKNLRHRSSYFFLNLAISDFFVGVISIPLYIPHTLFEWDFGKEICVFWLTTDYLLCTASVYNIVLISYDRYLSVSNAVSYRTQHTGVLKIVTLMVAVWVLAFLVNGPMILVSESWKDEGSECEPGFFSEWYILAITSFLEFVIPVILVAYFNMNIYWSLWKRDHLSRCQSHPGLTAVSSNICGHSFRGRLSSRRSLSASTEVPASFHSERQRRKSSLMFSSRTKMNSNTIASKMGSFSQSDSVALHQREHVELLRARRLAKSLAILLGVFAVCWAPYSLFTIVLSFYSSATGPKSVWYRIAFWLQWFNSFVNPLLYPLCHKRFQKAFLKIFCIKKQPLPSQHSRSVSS
# Histamine H2 receptor (Cavia porcellus), sequence (P47747 whole entry, the tested form may be a part): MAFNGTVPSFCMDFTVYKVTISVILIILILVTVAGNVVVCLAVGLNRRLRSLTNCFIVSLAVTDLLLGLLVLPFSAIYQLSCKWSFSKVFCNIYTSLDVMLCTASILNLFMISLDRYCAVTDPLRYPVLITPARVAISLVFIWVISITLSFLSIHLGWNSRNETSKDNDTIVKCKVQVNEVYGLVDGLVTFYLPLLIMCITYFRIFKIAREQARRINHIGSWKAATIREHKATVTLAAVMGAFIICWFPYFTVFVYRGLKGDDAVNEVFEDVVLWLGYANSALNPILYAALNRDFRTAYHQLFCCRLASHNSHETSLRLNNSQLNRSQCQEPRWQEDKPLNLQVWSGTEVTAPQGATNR
# T3 sequence (P47747 whole entry): as the sequence (P47747 whole entry, the tested form may be a part) above
# T2 sequence (Q9Y5N1 whole entry): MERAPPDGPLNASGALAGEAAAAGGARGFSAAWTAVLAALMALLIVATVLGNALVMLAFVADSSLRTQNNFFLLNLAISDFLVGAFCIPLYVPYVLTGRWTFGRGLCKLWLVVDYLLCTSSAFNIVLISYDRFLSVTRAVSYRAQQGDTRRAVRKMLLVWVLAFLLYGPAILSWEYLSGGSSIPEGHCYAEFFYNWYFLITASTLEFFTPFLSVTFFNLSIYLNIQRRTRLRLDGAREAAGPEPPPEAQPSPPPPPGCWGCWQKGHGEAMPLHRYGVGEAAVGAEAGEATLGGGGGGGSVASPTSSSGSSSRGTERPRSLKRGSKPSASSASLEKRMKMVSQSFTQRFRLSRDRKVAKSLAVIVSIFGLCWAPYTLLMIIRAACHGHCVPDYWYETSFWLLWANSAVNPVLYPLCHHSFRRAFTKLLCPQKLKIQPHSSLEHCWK
# Histamine H1 receptor (Homo sapiens), sequence (P35367 whole entry): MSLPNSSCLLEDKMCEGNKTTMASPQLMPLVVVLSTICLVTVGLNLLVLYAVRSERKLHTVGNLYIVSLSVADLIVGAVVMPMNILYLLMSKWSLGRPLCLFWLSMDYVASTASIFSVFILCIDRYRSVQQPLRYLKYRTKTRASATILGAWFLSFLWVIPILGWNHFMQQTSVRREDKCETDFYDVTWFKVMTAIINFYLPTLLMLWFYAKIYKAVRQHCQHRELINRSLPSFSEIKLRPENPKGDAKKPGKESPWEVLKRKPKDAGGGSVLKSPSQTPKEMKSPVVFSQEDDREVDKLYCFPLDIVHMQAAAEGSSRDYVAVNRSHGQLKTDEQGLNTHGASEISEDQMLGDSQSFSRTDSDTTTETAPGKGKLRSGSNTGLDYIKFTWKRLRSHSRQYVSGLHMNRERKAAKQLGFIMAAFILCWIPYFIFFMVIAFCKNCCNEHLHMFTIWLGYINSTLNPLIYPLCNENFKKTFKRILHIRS
# T1 sequence (P25021 whole entry, the tested form may be a part): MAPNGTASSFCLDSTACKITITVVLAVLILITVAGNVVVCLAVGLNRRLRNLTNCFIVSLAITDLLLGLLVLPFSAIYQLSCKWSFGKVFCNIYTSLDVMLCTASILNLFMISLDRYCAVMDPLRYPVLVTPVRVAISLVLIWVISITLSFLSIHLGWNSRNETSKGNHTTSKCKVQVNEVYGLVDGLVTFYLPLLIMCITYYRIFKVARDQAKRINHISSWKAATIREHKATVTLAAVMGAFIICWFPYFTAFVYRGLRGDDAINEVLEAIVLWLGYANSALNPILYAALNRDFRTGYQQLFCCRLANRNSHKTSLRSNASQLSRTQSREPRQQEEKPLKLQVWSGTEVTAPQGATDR
# Histamine H1 receptor (Cavia porcellus), sequence (P31389 whole entry): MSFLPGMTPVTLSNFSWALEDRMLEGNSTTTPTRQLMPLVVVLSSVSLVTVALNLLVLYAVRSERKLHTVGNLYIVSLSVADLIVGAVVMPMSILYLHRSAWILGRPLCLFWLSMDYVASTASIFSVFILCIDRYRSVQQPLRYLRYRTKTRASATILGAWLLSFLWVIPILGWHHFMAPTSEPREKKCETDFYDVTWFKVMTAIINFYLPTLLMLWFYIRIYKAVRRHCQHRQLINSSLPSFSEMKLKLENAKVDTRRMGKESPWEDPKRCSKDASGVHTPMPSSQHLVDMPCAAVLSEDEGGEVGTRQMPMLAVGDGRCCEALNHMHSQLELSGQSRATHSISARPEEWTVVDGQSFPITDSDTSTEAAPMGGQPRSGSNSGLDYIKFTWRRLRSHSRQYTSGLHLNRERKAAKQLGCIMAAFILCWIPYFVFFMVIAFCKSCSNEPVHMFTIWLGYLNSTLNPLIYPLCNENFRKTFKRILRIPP
# Histamine H1 receptor, sequence (P31389 whole entry): as above
SMILES,Activity [1],Emax [1],Kb [2],Kb (Histamine H1 receptor),EC50 (Histamine H2 receptor [7]),other results
N=C(NCCCc1c[nH]cn1)NC(=O)C1CCCCC1,2090%,102%,6000 nM,–,–,–
CC(CC(=O)NC(=N)NCCCc1c[nH]cn1)c1nccs1 (stereo unspecified),2590%,91%,11100 nM,–,–,–
CC(CC(=O)NC(=N)NCCCc1c[nH]cn1)c1cccs1 (stereo unspecified),2630%,99%,2100 nM,–,–,Activity [3]: 5710%; Efficacy [3]: 1.05; Activity (Histamine H2 receptor [4]): 1160%; Efficacy (Histamine H2 receptor [4]): 0.97; Activity (Histamine H3 receptor [5]): 1530%; Efficacy (Histamine H3 receptor [5]): 0.29; Activity [6]: 1.8%
NC(=NCCCc1cnc[nH]1)NC(=O)CC(c1ccc(F)cc1)c1ccccn1 (stereo unspecified),–,–,–,3720 nM,33.9 nM,–
N=C(NCCCc1c[nH]cn1)NC(=O)CCCc1ccccc1,1780%,94%,7100 nM,1820 nM,56.2 nM,–
N=C(NCCCc1c[nH]cn1)NC(=O)CCCC1CCCCC1,269%,89%,1100 nM,741 nM,372 nM,–
N=C(NCCCc1c[nH]cn1)NC(=O)CC(c1ccc(F)cc1)c1ccc(F)cc1,490%,76%,1400 nM,–,204 nM,pD'2 [8]: 5.95
NC(=NCCCc1cnc[nH]1)NC(=O)CCC1CCCCC1,–,–,–,6170 nM,61.7 nM,–
CC(C(=O)NC(N)=NCCCc1cnc[nH]1)C1CCCCC1 (stereo unspecified),–,–,–,2340 nM,138 nM,–
CC(CC(=O)NC(N)=NCCCc1cnc[nH]1)C1CCCCC1 (stereo unspecified),–,–,–,2190 nM,67.6 nM,–
CC(CC(=O)/N=C(\N)NCCCc1c[nH]cn1)c1ccccc1 (stereo unspecified),6350%,99%,3000 nM,–,–,Activity [3]: 10000%; Efficacy [3]: 1.03; Activity (Histamine H2 receptor [4]): 1800%; Efficacy (Histamine H2 receptor [4]): 0.87; Activity (Histamine H3 receptor [5]): 1024%; Efficacy (Histamine H3 receptor [5]): 0.24; Activity [6]: 1.3%; Efficacy [6]: 0.35
NC(=NCCCc1cnc[nH]1)NC(=O)CC(c1ccc(F)c(F)c1)c1ncc[nH]1 (stereo unspecified),–,–,–,–,97.7 nM,–
N=C(NCCCc1c[nH]cn1)NC(=O)CC(c1ccccc1)c1ccc(F)c(F)c1 (stereo unspecified),1850%,81%,1200 nM,–,–,pD'2 [8]: 6.06
CC(CC(=O)NC(=N)NCCCc1c[nH]cn1)C1CCCCC1 (stereo unspecified),1470%,101%,140 nM,–,–,–
N=C(NCCCc1c[nH]cn1)NC(=O)CC(c1ccccc1)c1ccccc1,3530%,85%,–,–,–,Activity [3]: 19000%; Efficacy [3]: 0.93; Activity (Histamine H2 receptor [4]): 1500%; Efficacy (Histamine H2 receptor [4]): 0.69; pD'2 [8]: 5.2; Kb (Histamine H3 receptor [9]): 17.1 nM; Activity [6]: 6.4%; Efficacy [6]: 0.19
N=C(NCCCc1c[nH]cn1)NC(=O)CC1CCCCC1,1000%,95%,4300 nM,–,–,–
N=C(NCCc1c[nH]cn1)NC(=O)CC(c1ccccc1)c1ccccc1,154%,64%,8700 nM,9770 nM,646 nM,pD'2 [8]: 4.55
N=C(NCCCc1c[nH]cn1)NC(=O)CC(c1ccc(F)cc1)c1ccccn1 (stereo unspecified),2930%,100%,5200 nM,–,–,–
NC(=NCCCc1cnc[nH]1)NC(=O)CC(c1ccc(Cl)cc1)c1ccc(Cl)cc1,–,–,–,–,309 nM,–
N=C(NCCCc1c[nH]cn1)NC(=O)CC(c1ccccc1)c1nccs1 (stereo unspecified),2630%,100%,6800 nM,–,–,Activity [3]: 8570%; Efficacy [3]: 0.94; Activity (Histamine H2 receptor [4]): 1000%; Efficacy (Histamine H2 receptor [4]): 0.8; Kb (Histamine H3 receptor [9]): 113 nM; Activity [6]: 1%
Cc1[nH]cnc1CSCCNC(=N)NCCCc1c[nH]cn1 [IMPROMIDINE],5000%,100%,–,3390 nM,20 nM,–
N=C(NCCCc1c[nH]cn1)NC(=O)CC(c1ccc(F)c(F)c1)c1nccs1 (stereo unspecified),2000%,90%,4600 nM,4680 nM,50.1 nM,half-life [10]: 28 min
CC(CC(=O)NC(=N)NCCCc1c[nH]cn1)c1ccccn1 (stereo unspecified),2610%,98%,7400 nM,–,38 nM,–
NC(=NCCCc1cnc[nH]1)NC(=O)CC(c1ccccc1)c1ccc(F)c(F)c1 (stereo unspecified),–,–,–,–,53.7 nM,–
CC(CC(=O)NC(N)=NCCCc1cnc[nH]1)c1ccccc1 (stereo unspecified),–,–,–,1350 nM,15.8 nM,half-life [10]: 67 min; EC50 (Histamine H4 receptor): 15.3 nM; EC50 (Histamine H3 receptor [9]): 2.45 nM; EC50 (Histamine H2 receptor [11]): 67 nM; EC50 (Histamine H2 receptor [12]): 12 nM
CC(C(=O)NC(=N)NCCCc1c[nH]cn1)C1CCCCC1 (stereo unspecified),729%,86%,8800 nM,–,–,–
N=C(NCCCc1c[nH]cn1)NC(=O)CCCCc1ccccc1,211%,86%,–,562 nM,468 nM,–

SMILES,Activity [1],Emax [1],Kb [2],Kb (Histamine H1 receptor),EC50 (Histamine H2 receptor [7]),other results
NC(=NCCCc1cnc[nH]1)NC(=O)CC(c1ccc(Br)cc1)c1ccc(Br)cc1,–,–,–,–,776 nM,–
CC(CC(=O)NC(N)=NCCCc1cnc[nH]1)c1cccs1 (stereo unspecified),–,–,–,–,38 nM,EC50 (Histamine H4 receptor): 6.3 nM; EC50 (Histamine H3 receptor [9]): 1.64 nM; EC50 (Histamine H2 receptor [11]): 109 nM; EC50 (Histamine H2 receptor [12]): 21 nM
N=C(NCCCc1c[nH]cn1)NC(=O)CCC1CCCCC1,1610%,98%,1600 nM,–,–,–
N=C(NCCCc1c[nH]cn1)NC(=O)CC(c1ccccc1)c1ccccn1 (stereo unspecified),1960%,97%,4900 nM,11200 nM,51.3 nM,–
N=C(NCCCc1c[nH]cn1)NC(=O)CC(c1ccccc1)c1ccc(F)cc1 (stereo unspecified),1830%,95%,–,–,55 nM,pD'2 [8]: 5.39
N=C(NCCCc1c[nH]cn1)NC(=O)C(c1ccccc1)c1ccccc1,95%,69%,4000 nM,–,–,–
N=C(NCCCc1c[nH]cn1)NC(=O)CC(c1ccc(Cl)cc1)c1ccc(Cl)cc1,320%,60%,–,–,–,–
NC(=NCCCc1cnc[nH]1)NC(=O)CC(c1ccccc1)c1nccs1 (stereo unspecified),–,–,–,4680 nM,38 nM,EC50 (Histamine H4 receptor): 66.3 nM; EC50 (Histamine H2 receptor [11]): 120 nM; EC50 (Histamine H2 receptor [12]): 14 nM
N=C(NCCCc1c[nH]cn1)NC(=O)CC(c1ccc(F)c(F)c1)c1nccn1Cc1ccccc1 (stereo unspecified),251%,54%,2900 nM,–,398 nM,–
CC(=O)NC(=N)N,–,–,–,–,–,pKa [13]: 7.6
N=C(NCCCc1c[nH]cn1)NC(=O)CC(c1ccc(F)c(F)c1)c1ncc[nH]1 (stereo unspecified),1030%,100%,6200 nM,–,–,–
NC(=NCCCc1cnc[nH]1)NC(=O)CC(c1ccccc1)c1ccccc1,–,–,–,741 nM,28.2 nM,EC50 (Histamine H4 receptor): 8.6 nM; EC50 (Histamine H2 receptor [11]): 78 nM; EC50 (Histamine H2 receptor [12]): 6 nM
NC(=NCCCc1cnc[nH]1)NC(=O)C1CCCCC1,–,–,–,5130 nM,47.9 nM,–
NC(=NCCC(c1ccc(F)cc1)c1ccccn1)NCCCc1cnc[nH]1 (stereo unspecified) [ARPROMIDINE],–,–,–,–,9.77 nM,–
NC(=NCCCc1cnc[nH]1)NC(=O)CC1CCCCC1,–,–,–,2450 nM,100 nM,–
N=C(NCCCc1c[nH]cn1)NC(=O)CC(c1ccc(Br)cc1)c1ccc(Br)cc1,130%,60%,–,–,–,–
NC(=NCCCc1cnc[nH]1)NC(=O)C(c1ccccc1)c1ccccc1,–,–,–,–,1050 nM,–
N=C(NCCCc1c[nH]cn1)NC(=O)Cc1ccccc1,546%,97%,2800 nM,–,–,–
CC(C(=O)NC(=N)NCCCc1c[nH]cn1)c1ccccc1 (stereo unspecified),28%,88%,8800 nM,–,–,–
N=C(NCCCc1c[nH]cn1)NC(=O)c1ccccc1,86%,89%,15800 nM,–,1170 nM,pA2 (Histamine H1 receptor): > 5
CC(C(=O)NC(N)=NCCCc1cnc[nH]1)c1ccccc1 (stereo unspecified),–,–,–,> 10000 nM,3630 nM,–
CC(CC(=O)NC(N)=NCCCc1cnc[nH]1)c1nccs1 (stereo unspecified),–,–,–,–,38.9 nM,–
N=C(NCCCc1c[nH]cn1)NCCC(c1ccc(F)cc1)c1ccccn1 (stereo unspecified),10200%,100%,–,–,–,–
N=C(NCCCc1c[nH]cn1)NC(=O)CCc1ccccc1,607%,97%,9200 nM,2140 nM,166 nM,–
Cc1nc[nH]c1CSCC(=O)NC(N)=NCCCc1cnc[nH]1,–,–,–,4270 nM,30.9 nM,–
Cc1[nH]cnc1CSCC(=O)NC(=N)NCCCc1c[nH]cn1,3200%,101%,8500 nM,–,–,–
NC(=NCCCc1cnc[nH]1)NC(=O)Cc1ccccc1,–,–,–,575 nM,182 nM,–
